Tests used:
[1] = molecular target: Phosphatidylinositol 4,5-bisphosphate 3-kinase catalytic subunit beta isoform (Homo sapiens, UniProt P42338); experiment: Binding affinity to human wild-type partial length PI3Kbeta (P118 to S1070 residues) expressed in mammalian expression system by kinome scan assay
In short: (§1)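 DNA-tagged kinases competed against immobilized ligand with an 11-point 3-fold serial dilution starting from 30 μM. Kinase bound measured by qPCR of the DNA tags. Kd from standard dose–response curves with the Hill equation (Hill slope −1); mean of duplicate experiments.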

Homo sapiens [2] = species on record: Homo sapiens; experiment: Selectivity ratio of Kd for binding affinity to human wild-type partial length PI3Kalpha (R108 to N1068 residues) expressed in mammalian expression system to Kd for binding affinity to wild-type human partial length mTOR (L1382 to W2549 residues) expressed in mammalian expression system
In short: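 Ratio of Kd values from the DNA-tagged kinase competition binding assay (qPCR read-out, 11-point 3-fold dilution from 30 μM, Hill fit with slope −1, duplicates): PI3Kα Kd divided by mTOR Kd.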

[3] = molecular target: PI3-kinase p110-alpha/p85-alpha (Homo sapiens, UniProt P42336); experiment: Inhibition of alexa fluor 647-labeled kinase tracer 314 binding to recombinant human full-length N-terminal His6-tagged p110alpha/p85alpha expressed in baculovirus expression system by TR-FRET assay
PI3-kinase p110-alpha/p85-alpha, sequence (P27986 whole entry, the tested form may be a part): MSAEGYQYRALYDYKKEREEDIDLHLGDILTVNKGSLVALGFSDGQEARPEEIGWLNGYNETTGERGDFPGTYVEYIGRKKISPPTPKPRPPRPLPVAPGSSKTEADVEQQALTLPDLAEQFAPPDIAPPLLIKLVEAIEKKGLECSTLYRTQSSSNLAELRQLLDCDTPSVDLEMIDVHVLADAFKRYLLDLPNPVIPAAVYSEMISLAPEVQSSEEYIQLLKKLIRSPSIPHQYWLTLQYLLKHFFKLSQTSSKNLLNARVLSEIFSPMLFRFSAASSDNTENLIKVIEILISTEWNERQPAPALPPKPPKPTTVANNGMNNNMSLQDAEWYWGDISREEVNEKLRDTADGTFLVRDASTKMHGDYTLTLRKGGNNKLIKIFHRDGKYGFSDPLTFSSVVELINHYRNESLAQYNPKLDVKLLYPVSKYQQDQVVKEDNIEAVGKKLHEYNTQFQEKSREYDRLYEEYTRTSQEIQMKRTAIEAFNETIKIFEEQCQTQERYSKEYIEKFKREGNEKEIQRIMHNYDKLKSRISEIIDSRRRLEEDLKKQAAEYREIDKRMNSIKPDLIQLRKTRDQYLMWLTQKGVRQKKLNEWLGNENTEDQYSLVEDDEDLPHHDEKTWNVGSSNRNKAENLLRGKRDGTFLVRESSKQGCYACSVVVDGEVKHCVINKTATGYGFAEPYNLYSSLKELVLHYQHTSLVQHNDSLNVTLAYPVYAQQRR
PI3-kinase p110-alpha/p85-alpha, sequence (P42336 whole entry, the tested form may be a part): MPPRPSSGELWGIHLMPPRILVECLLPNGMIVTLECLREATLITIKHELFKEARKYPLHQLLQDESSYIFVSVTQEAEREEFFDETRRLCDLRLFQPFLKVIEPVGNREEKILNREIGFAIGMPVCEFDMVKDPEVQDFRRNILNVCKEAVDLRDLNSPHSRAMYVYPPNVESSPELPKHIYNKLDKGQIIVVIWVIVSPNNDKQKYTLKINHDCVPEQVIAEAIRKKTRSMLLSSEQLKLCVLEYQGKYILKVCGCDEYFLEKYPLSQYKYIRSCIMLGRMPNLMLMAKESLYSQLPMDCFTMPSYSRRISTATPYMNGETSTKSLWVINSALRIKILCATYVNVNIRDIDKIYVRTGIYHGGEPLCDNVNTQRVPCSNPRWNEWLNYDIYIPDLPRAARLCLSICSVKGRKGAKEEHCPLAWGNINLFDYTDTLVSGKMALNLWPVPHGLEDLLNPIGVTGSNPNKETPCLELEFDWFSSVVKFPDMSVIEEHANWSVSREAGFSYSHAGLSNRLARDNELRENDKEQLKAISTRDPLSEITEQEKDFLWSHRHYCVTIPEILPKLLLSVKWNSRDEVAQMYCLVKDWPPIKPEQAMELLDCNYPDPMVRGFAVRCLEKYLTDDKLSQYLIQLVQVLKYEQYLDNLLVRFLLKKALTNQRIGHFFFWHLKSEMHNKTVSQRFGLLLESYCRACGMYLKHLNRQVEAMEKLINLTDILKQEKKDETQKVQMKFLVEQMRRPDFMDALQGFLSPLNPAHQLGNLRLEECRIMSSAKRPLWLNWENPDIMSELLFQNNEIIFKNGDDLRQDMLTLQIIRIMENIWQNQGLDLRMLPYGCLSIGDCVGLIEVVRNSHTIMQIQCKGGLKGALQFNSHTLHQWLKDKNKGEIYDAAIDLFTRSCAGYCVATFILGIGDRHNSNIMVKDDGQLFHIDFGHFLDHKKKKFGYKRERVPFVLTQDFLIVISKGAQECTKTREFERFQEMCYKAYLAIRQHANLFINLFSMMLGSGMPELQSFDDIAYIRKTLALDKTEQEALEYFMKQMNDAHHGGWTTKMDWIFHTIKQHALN

Homo sapiens [4] = species on record: Homo sapiens; experiment: Selectivity ratio of Ki for inhibition of alexa fluor 647-labeled kinase tracer 314 binding to recombinant human full-length N-terminal His6-tagged p110alpha/p85alpha expressed in baculovirus expression system to Ki for inhibition of alexa fluor 647-labeled kinase tracer 314 binding to recombinant human N-terminal GST-fused mTOR (1360 to 2549 residues) expressed in baculovirus expression system
In short: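 Ratio of Ki values from the TR-FRET tracer 314 displacement assays. p110α: His6-tagged enzyme, biotin anti-His antibody and Eu-streptavidin (2 nM each), tracer at 20 nM, buffer 50 mM HEPES pH 7.5, 10 mM MgCl2, 1 mM EGTA, 0.01% Brij-35. mTOR: GST-mTOR 1360–2549, Eu-anti-GST, tracer 10 nM, HEPES/5 mM MgCl2/EGTA/Pluronic buffer.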

[5] = molecular target: Phosphatidylinositol 4,5-bisphosphate 3-kinase catalytic subunit gamma isoform (Homo sapiens, UniProt P48736); experiment: Binding affinity to human wild-type partial length PI3Kgamma (S144 to A1102 residues) expressed in mammalian expression system by kinome scan assay; in short: as §1
Phosphatidylinositol 4,5-bisphosphate 3-kinase catalytic subunit gamma isoform, sequence (P48736 whole entry, the tested form may be a part, canonical isoform): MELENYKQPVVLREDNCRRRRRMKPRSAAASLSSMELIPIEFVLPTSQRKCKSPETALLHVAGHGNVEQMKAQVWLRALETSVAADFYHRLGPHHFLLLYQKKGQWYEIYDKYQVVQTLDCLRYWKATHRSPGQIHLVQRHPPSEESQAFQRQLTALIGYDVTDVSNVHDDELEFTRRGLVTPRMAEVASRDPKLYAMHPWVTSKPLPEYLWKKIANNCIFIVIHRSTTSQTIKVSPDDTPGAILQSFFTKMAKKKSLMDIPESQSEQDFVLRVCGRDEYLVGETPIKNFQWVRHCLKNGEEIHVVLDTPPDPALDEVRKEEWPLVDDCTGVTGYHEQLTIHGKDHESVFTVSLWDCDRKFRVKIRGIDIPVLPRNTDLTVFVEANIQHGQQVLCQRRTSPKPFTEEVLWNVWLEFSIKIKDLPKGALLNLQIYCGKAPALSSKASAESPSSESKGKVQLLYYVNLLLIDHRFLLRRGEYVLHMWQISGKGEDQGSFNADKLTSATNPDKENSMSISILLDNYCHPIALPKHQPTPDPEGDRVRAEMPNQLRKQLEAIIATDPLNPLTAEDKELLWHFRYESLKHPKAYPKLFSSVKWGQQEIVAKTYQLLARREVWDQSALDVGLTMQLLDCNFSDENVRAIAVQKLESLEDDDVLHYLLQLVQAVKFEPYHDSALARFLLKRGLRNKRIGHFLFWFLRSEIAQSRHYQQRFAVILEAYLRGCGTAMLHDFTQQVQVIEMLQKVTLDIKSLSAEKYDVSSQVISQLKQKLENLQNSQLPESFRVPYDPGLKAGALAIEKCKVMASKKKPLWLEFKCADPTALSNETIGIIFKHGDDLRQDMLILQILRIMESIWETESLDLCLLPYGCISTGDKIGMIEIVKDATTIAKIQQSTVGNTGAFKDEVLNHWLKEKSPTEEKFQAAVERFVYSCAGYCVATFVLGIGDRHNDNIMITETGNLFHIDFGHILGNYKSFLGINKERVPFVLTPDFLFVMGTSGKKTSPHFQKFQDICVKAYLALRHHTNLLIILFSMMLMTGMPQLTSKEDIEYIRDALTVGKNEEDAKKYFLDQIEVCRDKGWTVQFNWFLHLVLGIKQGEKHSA

[6] = molecular target: Phosphatidylinositol 4,5-bisphosphate 3-kinase catalytic subunit alpha isoform (Homo sapiens, UniProt P42336); experiment: Binding affinity to human wild-type partial length PI3Kalpha (R108 to N1068 residues) expressed in mammalian expression system by kinome scan assay; in short: as §1
Phosphatidylinositol 4,5-bisphosphate 3-kinase catalytic subunit alpha isoform, sequence (P42336 whole entry, the tested form may be a part, canonical isoform): as the sequence (P42336 whole entry, the tested form may be a part) above

[7] = molecular target: T1, Phosphatidylinositol 4,5-bisphosphate 3-kinase catalytic subunit delta isoform (Homo sapiens, UniProt O00329); experiment: Binding affinity to human wild-type partial length PI3Kdelta (R108 to Q1044 residues) expressed in mammalian expression system by kinome scan assay; in short: as §1
T1 sequence (O00329 whole entry): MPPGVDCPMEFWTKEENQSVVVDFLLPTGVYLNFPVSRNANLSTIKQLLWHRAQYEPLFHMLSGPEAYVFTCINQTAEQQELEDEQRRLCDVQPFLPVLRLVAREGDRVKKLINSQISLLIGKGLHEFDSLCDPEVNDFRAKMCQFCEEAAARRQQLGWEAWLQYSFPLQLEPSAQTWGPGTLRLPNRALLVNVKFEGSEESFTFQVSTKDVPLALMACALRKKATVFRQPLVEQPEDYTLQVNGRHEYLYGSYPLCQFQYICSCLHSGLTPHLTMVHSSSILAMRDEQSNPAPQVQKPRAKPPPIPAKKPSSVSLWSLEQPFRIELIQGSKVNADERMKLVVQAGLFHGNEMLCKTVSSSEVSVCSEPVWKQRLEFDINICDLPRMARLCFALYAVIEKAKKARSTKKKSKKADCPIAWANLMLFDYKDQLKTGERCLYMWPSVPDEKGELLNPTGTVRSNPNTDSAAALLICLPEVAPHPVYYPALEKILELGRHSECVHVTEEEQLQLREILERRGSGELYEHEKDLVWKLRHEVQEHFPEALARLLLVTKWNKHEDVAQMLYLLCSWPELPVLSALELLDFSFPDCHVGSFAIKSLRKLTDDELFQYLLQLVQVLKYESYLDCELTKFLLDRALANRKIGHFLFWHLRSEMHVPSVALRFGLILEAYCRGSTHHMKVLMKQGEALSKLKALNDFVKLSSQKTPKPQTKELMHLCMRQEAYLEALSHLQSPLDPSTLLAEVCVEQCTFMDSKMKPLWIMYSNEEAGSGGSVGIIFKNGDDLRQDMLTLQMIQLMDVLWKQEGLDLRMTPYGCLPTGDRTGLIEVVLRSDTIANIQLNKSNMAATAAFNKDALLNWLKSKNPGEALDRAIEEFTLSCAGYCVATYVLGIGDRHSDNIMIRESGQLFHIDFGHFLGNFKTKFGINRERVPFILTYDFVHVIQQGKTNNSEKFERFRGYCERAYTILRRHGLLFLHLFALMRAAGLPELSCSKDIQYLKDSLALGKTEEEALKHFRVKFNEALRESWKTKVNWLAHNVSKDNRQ

CYP1A1 = molecular target: T2, CYP1A1 (Homo sapiens, UniProt P04798); experiment: Substrate activity at recombinant human CYP1A1 expressed in baculovirus infected insect cells assessed as parent compound remaining at 1 uM incubated for 60 mins in absence of NADP+-regenerating system by LC-MS analysis; assay type: ADME; settings: read-out: Stability
T2 sequence (P04798 whole entry): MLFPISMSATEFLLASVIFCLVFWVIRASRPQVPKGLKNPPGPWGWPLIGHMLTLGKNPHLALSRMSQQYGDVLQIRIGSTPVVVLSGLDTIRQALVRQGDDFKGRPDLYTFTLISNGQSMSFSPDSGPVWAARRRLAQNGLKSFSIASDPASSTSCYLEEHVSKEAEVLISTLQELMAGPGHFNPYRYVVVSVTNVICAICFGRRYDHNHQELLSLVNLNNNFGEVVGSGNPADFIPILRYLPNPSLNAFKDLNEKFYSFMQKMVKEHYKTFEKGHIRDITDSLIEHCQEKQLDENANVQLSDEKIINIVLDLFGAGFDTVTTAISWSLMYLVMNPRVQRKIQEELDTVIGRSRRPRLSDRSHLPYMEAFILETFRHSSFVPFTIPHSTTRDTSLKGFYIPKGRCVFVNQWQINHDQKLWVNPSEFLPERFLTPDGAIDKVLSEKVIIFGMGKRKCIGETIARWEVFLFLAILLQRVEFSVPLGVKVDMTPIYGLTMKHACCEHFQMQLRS
In short: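 Baculovirus/insect-cell Supersomes, each expressing a single human CYP, at 25 pmol/mL. Compound at 1 μM (0.25% DMSO), 37 °C, 60 min. Reactions run with a NADP+-regenerating cofactor mix or, as negative control, without cofactors and glucose-6-phosphate dehydrogenase. Stopped with ACN containing internal standard. Duplicates; % remaining from absolute amounts.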

[8] = molecular target: Serine/threonine-protein kinase mTOR (Homo sapiens, UniProt P42345); experiment: Binding affinity to wild-type human partial length mTOR (L1382 to W2549 residues) expressed in mammalian expression system by kinome scan assay; in short: as §1

Phosphatidylinositol 4,5-bisphosphate 3-kinase catalytic subunit beta isoform, sequence (P42338 whole entry, the tested form may be a part, canonical isoform): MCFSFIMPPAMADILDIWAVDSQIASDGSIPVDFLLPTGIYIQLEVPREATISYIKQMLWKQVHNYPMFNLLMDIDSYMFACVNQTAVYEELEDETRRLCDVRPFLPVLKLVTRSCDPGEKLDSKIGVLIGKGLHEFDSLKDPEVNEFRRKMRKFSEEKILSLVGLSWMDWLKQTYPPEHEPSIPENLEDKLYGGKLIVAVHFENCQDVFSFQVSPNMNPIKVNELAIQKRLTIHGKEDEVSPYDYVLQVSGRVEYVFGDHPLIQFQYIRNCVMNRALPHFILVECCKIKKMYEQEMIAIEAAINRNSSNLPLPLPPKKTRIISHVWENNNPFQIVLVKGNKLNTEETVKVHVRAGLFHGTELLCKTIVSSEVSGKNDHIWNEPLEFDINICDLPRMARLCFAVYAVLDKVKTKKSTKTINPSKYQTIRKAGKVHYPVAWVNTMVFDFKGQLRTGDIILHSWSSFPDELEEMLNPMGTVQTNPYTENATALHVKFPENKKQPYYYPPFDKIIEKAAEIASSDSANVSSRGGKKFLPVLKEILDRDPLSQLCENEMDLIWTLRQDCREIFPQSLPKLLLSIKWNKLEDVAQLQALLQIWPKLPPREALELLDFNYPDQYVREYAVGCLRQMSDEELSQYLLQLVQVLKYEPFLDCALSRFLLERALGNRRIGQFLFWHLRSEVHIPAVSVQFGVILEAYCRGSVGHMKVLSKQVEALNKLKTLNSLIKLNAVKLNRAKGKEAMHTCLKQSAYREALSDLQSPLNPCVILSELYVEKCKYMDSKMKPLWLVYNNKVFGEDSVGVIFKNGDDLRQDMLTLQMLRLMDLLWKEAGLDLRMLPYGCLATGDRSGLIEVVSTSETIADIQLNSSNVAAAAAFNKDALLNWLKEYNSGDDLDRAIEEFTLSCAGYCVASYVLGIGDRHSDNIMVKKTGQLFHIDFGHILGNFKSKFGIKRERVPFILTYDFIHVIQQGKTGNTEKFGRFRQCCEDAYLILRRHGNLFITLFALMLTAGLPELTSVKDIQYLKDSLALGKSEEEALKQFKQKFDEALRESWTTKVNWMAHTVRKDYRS

| Kd [1] [nM] | Selectivity ratio (Homo sapiens [2]) | Ki [3] [nM] | Ratio Ki (Homo sapiens [4]) | Kd [5] [nM] | Kd [6] [nM] | Kd [7] [nM] | remaining at 1 h, 1 µM (CYP1A1) [%] | Kd [8] [nM] | SMILES |
| --- | --- | --- | --- | --- | --- | --- | --- | --- | --- |
| 7500 | 457 | 1690 | 212 | 11000 | 1600 | 12000 | 96 | 3.5 | C[C@@H]1COCCN1c1nc(-c2cnc(N)cn2)nc2c1C[C@@H]1COCCN21 |
| 1400 | 8.6 | 536 | 214 | 1800 | 120 | 1900 | 93 | 14 | C[C@@H]1COCCN1c1nc(-c2cnc(N)nc2)nc2c1C[C@@H]1COCCN21 |
| 4100 | 17.9 | 2150 | 165 | 8700 | 610 | 6200 | 109 | 34 | C[C@@H]1COCCN1c1nc(-c2ccc(N)nc2)nc2c1C[C@@H]1COCCN21 |

From ChEMBL document CHEMBL4321805, “A Conformational Restriction Strategy for the Identification of a Highly Selective Pyrimido-pyrrolo-oxazine mTOR Inhibitor” (J Med Chem, 2019)
